# Laboratory results taken from ChEMBL document CHEMBL4513216, “Probing the Open Global Health Chemical Diversity Library for Multistage-Active Starting Points for Next-Generation Antimalarials” (ACS Infect Dis, 2020).
# Test: Toxicity liver stage against HepG2, at 10uM
# Assay type: cell-based
# Set-up: test concentration 10 uM, cell line HepG2-A16-CD81EGFP
# Details: human, HepG2-A16-CD81EGFP cells; read-out: INHIBITION
# Outline: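 Uninfected HepG2-A16-CD81EGFP cells, 3 × 10^3 per well, 1536-well, plated on prespotted compound at 10 μM final, parasite-free screening media added to match infected plates; puromycin 10 μM positive, DMSO 0.5% negative; run in parallel with 48 h PbLuc assay at 37 °C, 5% CO2; viability by CellTiter-Glo luminescence, normalized to controls.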
row,Structure (SMILES),cytotoxicity at 10 µM
1,CC(=O)N1CCN(C(=O)C[C@@H]2C[C@@H](C(C)C)[C@H](CC#N)C=C2C)CC1,-1.01%
2,O=C(O)c1cn(-c2ccccn2)c(=O)c2ccccc12,0.847%
3,COc1ccc(C(=O)CNC(=O)c2nc(Cl)sc2C(C)C)cc1,-3.15%
4,O=S(=O)(NCC1(c2cccs2)CCCC1)c1cccnc1,-2.56%
5,COc1ccc(CN2C[C@@H]3CN(C(=O)[C@H]4CCCO4)C[C@@H]3C2=O)cc1,-0.0368%
6,CN(C)C(=O)N1CC2(CCN(S(C)(=O)=O)CC2)c2ccccc21,-121%
7,Cc1nc(N(C)C)nc2c1COCC21CCN(C(=O)NCC(C)C)C1 (stereo not given),7.63%
8,CC(C)(C)C(=O)N1CCCc2c(cnn2-c2ccccc2)C1,7.15%
9,CCCN(Cc1cnn(C)c1)S(=O)(=O)c1cccc(F)c1C#N,-9.04%
10,COC(=O)c1ccoc1CN(C)CC(=O)NC1CC1,-1.96%
11,CC(C)Cn1cc(NC(=O)c2cccc(N(C)C)c2)cn1,11.8%
12,CC(C)(C)n1cc(NC(=O)C2CN(Cc3ccccc3)CCO2)cn1 (stereo not given),0.935%
13,N#Cc1ccccc1C(=O)Nc1cccc(CN2CCC(CO)CC2)c1,-140%
14,O=C(CN1CCCC(Cn2cncn2)C1)Nc1cccnc1 (stereo not given),2.01%
15,CN(CC(F)(F)F)C(=O)c1ccc(F)c(NS(C)(=O)=O)c1,-2.05%
16,CC(C)OCCNC(=O)C1CCC(=O)N(C2CCCC2)C1 (stereo not given),-12.5%
17,CCCc1cncnc1N1CCC2(CCC(=O)N(CCCO)C2)CC1,2.8%
18,COc1cccc(-c2n[nH]c3c2CN(C(=O)c2oc(C)cc2C)CC3)c1,-3.17%
19,CC(C)CC(NC(=O)c1cc(C2CC2)n[nH]1)c1ncnn1C (stereo not given),4.93%
20,CCc1noc(CN(CC)Cc2cc3cc(C)ccc3[nH]c2=O)n1,2.7%
21,CN(Cc1ccccc1)S(=O)(=O)N1C[C@H](C2CC2)[C@@H](N)C1,-159%
22,Cc1ccc(OC2(C(=O)O)CCN(C/C=C/c3ccco3)CC2)cc1,-14.4%
23,Cc1nc(O)cc(CN2CC=C(c3cnn(-c4ccccc4)c3)CC2)n1,-10.5%

row,Structure (SMILES),cytotoxicity at 10 µM
1,COCCCN1CCC(c2nc3c([nH]2)CC(C)(C)CNC3=O)C1 (stereo not given),0.0531%
2,CN(CC(=O)N1CC(Oc2ccccc2Cl)C1)Cc1ccncc1,-2.67%
3,CCN(Cc1noc(C)n1)C(=O)CCc1scnc1C,2.13%
4,O=C(Nc1nncs1)N1CCCN(C2CCCCC2)CC1,1.48%
5,O=C(NCc1cc2n(n1)CCCNC2)C1(c2ccc(Cl)cc2)CCC1,-9.72%
6,COc1cc(CNC2CCc3nc(C)nn3C2)cc2c1OCO2 (stereo not given),-11.6%
7,Cc1nc(C)n(CC2CCCN(Cc3cccc(C(N)=O)c3)C2)n1 (stereo not given),-29%
8,CC(C)c1nc(C2CCCN(C(=O)CCc3cscn3)C2)no1 (stereo not given),-17.2%
9,c1ccc(-c2nnc(CNC3CCCN(c4cccnn4)C3)o2)cc1 (stereo not given),-9.45%
10,Cc1noc(C)c1CN1CCC(c2ccnn2CCO)CC1,-9.73%
11,Cc1nnc2n1CCN(CCCS(=O)(=O)c1ccccc1)C2,-11.2%
12,CN(CCNC(=O)NCc1ccsc1)C1CCCC1,-12.4%
13,Cc1cnn(CC2CN(Cc3nc4ccccc4n3C)CCO2)c1 (stereo not given),0.338%
14,c1coc(-c2nc(CN3CCn4c(nnc4C4CC4)C3)cs2)c1,-4.64%
15,COc1cccc(CNC(=O)CN2CCCCC2Cn2cccn2)c1 (stereo not given),2.77%
16,COc1ccc(C(C)NCc2c[nH]nc2C)cc1OC (stereo not given),-3.75%
17,Cn1cccc1CN1CCC2(CCCN(C(=O)c3cccnc3)C2)CC1,-147%
18,CCn1ncc2c1C(COCC1CC1)N(Cc1cnn(C)c1)CC2 (stereo not given),8.98%
19,CN(C)C(=O)N1CCC2(CCCN(CCOc3ccccc3)C2)C1 (stereo not given),-0.537%
20,COC1CC2(CCN(Cc3nccn3C)CC2)C1,-133%
21,CC(C)NC(=O)N1CC[C@H]2[C@H]1CCN2c1ncccn1,-0.155%
22,CC(=O)N1CCS(=O)(=O)[C@@H]2CCN(CC(C)C)CC[C@@H]21,-142%
